PAFAH1B3 FP inh: blocks human PAF acetylhydrolase 1B catalytic subunit 3. inhibition, % at 3.39 µM. AID 492972. 0.28% of 340,000 active. recombinant PAFAH1B3, FP-rhodamine probe, fluorescence polarization;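 active = inhibition above the screen-wide average of all tested compounds plus 3 SD, cut at about 25% in these data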;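 note: 0% = enzyme with DMSO only and 100% = wells lacking PAFAH1B3 protein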
PAFAH2 inh: PAFAH2 (human) inhibition; inhibition, % at 3.39 µM; Q99487; 0.99% of 340,000 active; AID 492956; recombinant PAFAH2, FP-rhodamine activity probe, fluorescence polarization;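 active = inhibition above the mean over all tested compounds plus 3 SD, cut at about 30% in these data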;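 note: inhibitors block probe labeling of enzyme so polarization drops; 0% = enzyme with DMSO and 100% = wells lacking PAFAH2 protein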
TDP2 absorb: blocks human TDP2 phosphodiesterase activity | recombinant TDP2, T5PNP hydrolysis, p-nitrophenol absorbance 415 nm | inhibition, % at 12.8 µM | 0.34% of 370,000 active | AID 720702;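 active = inhibition above the mean of all tested compounds plus 3 SD, set per campaign, cut at about 25% in these data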;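 note: 0% = DMSO with enzyme and 100% = buffer with substrate but no TDP2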
Target sequence (O95551 whole entry, looked up): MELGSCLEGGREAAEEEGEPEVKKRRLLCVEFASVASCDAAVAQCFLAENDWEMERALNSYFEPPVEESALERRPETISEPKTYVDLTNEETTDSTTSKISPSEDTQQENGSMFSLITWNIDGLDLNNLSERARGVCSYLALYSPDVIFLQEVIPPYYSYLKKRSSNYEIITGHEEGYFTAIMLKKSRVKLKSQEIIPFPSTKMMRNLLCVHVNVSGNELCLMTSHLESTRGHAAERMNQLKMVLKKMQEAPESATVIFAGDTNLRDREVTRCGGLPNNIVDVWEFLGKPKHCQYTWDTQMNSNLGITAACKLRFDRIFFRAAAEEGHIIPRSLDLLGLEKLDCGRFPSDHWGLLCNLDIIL
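test system = human TDP2 enzyme | input = TDP2 enzyme at 120 nM final | medium = 50 mM Tris-HCl pH 7.5 with Mg2+, KCl, DTT, BSA | also added = T5PNP substrate, 5 mM | times = 2 h at 37 °C | technique = epi absorbance | benchmarks = high control without enzyme, low control DMSO plus TDP2 | replication = each compound tested once, singlicate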
PAFAH1B2 FP inh: inhibitors of human PAFAH1B2; recombinant PAFAH1B2, FP-rhodamine activity probe, fluorescence polarization; inhibition, % at 3.39 µM; AID 492953; 1.2% of 340,000 active;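 active = inhibition above the mean of all tested compounds plus 3 SD, cut at about 24% in these data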;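 note: 0% = enzyme with DMSO and 100% = wells lacking PAFAH1B2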
Apaf1 inhib: inhibitors of human Apaf-1 apoptosome | O14727 | reconstituted apoptosome caspase-3 activity, DEVD-Rh110 fluorescence | inhibition, % at 20 µM | 0.71% of 330,000 active | AID 489030; active = inhibition of at least 40% at 20 µM;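 note: plate controls were DMSO wells for no effect and DEVD-CHO caspase inhibitor wells for full effect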
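Medium: Hepes buffer, pH 7.5 / System: biochemical Apaf-1 apoptosome reconstitution / Measured by: Rh110 fluorescence, excitation 480 nm, emission 540 nm / Times: compound with Apaf-1, dATP, procaspase-3 30 min, then 50 min reaction, room temperature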
TDP2 inh conf: human TDP2 inhibition, confirmation; shares compounds with TDP2 absorb; recombinant human TDP2, absorbance read-out; inhibition, % at 12.8 µM; 22% of 1,100 active; in the data active = inhibition above about 25%;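 note: 0% = vehicle with enzyme and 100% = no enzyme buffer only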
The depositor's hits bear a star; · = not tested or not shown. An excerpt weighted towards active compounds, which were near 2.3% of everything screened.

SMILES | PAFAH1B3 FP inh | PAFAH2 inh | TDP2 absorb | PAFAH1B2 FP inh | Apaf1 inhib | TDP2 inh conf
O=C(COC(=O)c1ccc([N+](=O)[O-])s1)Nc1ccc(F)cc1 | 34.2* | 52.1* | 47.1* | 9.6 | 38.0 | 31.5*
Cc1[nH][nH]c(=O)c1C(c1cc(Br)ccc1O)c1c(C)[nH][nH]c1=O | 2.5 | 4.6 | 29.9* | 1.2 | 13.8 | 16.4
Cc1ccc(C(=O)Nc2c(-c3ccc(Cl)cc3)[nH][nH]c2=O)cc1 | · | · | 61.5* | · | · | 26.9*
COC(=O)[C@]12CCCCC=C1N(Cc1ccc(OC)cc1)C(=O)[C@@H]2CC(=O)NCCCCc1ccccc1 | · | · | -3.2 | · | · | ·
CCN(CC)S(=O)(=O)c1cccc(NC(=O)COC(=O)c2[nH]c(C)c(C(C)=O)c2C)c1 | · | · | 11.1 | · | · | ·
CN(C)c1ccc2nc3ccc(=O)cc-3sc2c1 | · | · | 30.9* | · | · | 12.6
CN(C(=O)c1cccs1)c1ccccc1C(=O)O | 1.0 | 4.4 | 42.2* | 0.0 | -0.3 | 5.2
Cc1ccc(NC(=O)c2cc(-c3ccc(C)c(C)c3O)n[nH]2)cc1C | -19.6 | -41.5 | 7.6 | -18.8 | -1.0 | ·
COc1cccc(/C=N/Nc2nnc(C)n2N)c1OCc1ccccc1Cl | 1.2 | -6.2 | 54.0* | 1.4 | 2.1 | -4.0
COc1ccc(F)cc1S(=O)(=O)NCc1cc(=O)n(C)c(=O)n1C | 6.3 | -0.1 | 25.5* | -0.4 | 2.4 | 4.2
O=c1c(O)c(-c2ccccc2)oc2cc(O)cc(O)c12 | 22.6 | 13.1 | 2.8 | 11.9 | -8.0 | ·
O=C1NC(=O)C(=Cc2ccccc2[N+](=O)[O-])S1 | 19.7 | 5.0 | 24.8* | 6.5 | · | 44.0*
Cc1ccc(NC(=O)Cc2nnc(SCC(=O)Nc3nncs3)n2C)c(C)c1 | 0.4 | -0.3 | 29.2* | 0.7 | -5.5 | 2.4
N#Cc1ccc(Cn2ccc3ccc(-c4ccc5ccn(C(=O)c6ccccc6)c5c4)cc32)cc1 | · | · | 4.0 | · | · | ·
CC1(C)CC(=O)C=C(Nc2ccc(O)c(C(=O)O)c2)C1 | 4.1 | 1.0 | 25.4* | 6.5 | -18.2 | 0.5
O=C(Cn1cc(C(F)(F)F)ccc1=O)Nc1ccccc1 | 2.5 | 0.7 | 5.0 | 4.7 | -18.1 | ·
COC(=O)c1ccc(OCC(O)CNCC(c2ccc(OC)cc2)N(C)C)c(OC)c1 (stereo unspecified) | -4.0 | 6.0 | 26.1* | -1.2 | -2.6 | 12.9
COc1ccccc1-c1cccc2c3c([nH]c12)[C@@H]1C[C@H]2[C@@H](CN1CC3)[C@H](C)ON2C | · | · | 7.4 | · | · | ·
O=C(CCCCCN1C(=O)C2C3C=CC(C3)C2C1=O)Nc1ccc2ncccc2c1 (stereo unspecified) | · | · | 3.9 | · | · | ·
CSCCC(NS(=O)(=O)c1ccc(Cl)cc1)C(=O)OCC(=O)N(C(C)C)C(C)C (stereo unspecified) | -4.2 | 6.8 | 7.1 | 4.5 | 13.0 | ·
O=C1NC(=O)/C(=C/c2ccc(-c3cc(C(=O)O)ccc3Cl)o2)S1 | 19.3 | 2.5 | 32.5* | 8.1 | 15.8 | 15.7
COc1cccc(OC)c1C(=O)OCC(=O)NCC1CCCCC1 | · | · | -6.6 | · | · | ·
C[C@@H]1COc2cc(N3CCSCC3)ccc2S(=O)(=O)N1C | · | · | 7.0 | · | · | ·
C=C1CCC[C@]2(C)C[C@H]3OC(=O)C(CNCCN(CC)CC)[C@H]3CC12 (stereo partly specified) | 14.2 | 16.4 | 33.9* | 11.3 | 2.4 | -4.1
CC(c1nc2scc(-c3ccccc3)c2c(=O)[nH]1)N1CCN(CC(=O)NC2CC2)CC1 (stereo unspecified) | 8.4 | 6.4 | 32.3* | 4.0 | 5.1 | 1.2
SMILES | PAFAH1B3 FP inh | PAFAH2 inh | TDP2 absorb | PAFAH1B2 FP inh | Apaf1 inhib | TDP2 inh conf
O=C(COC(=O)c1cccc2c1C(=O)c1ccccc1C2=O)NC1CCCCC1 | -1.7 | 20.3 | 8.5 | 3.0 | 20.3 | ·
Cc1ccc(/C=C/C(=O)Nc2nccs2)o1 | -0.4 | 3.0 | 25.7* | -1.9 | 1.2 | 1.2
Cc1ccc(NC(=O)C2CCN(S(=O)(=O)c3ccccc3)CC2)cc1 | 4.6 | -0.1 | 30.4* | 1.2 | -2.5 | 5.5
Cc1nnc(C)n1/N=C/c1ccc(-c2ccccc2Cl)o1 | 2.5 | 1.3 | 13.5 | 2.5 | 12.1 | ·
COC(=O)C1=C(C)N(C)C(=NCc2cccc(C(F)(F)F)c2)NC1c1ccccc1 (stereo unspecified) | · | · | 1.8 | · | · | ·
O=C(COC(=O)/C=C/c1ccc([N+](=O)[O-])cc1)NCc1ccco1 | 8.8 | 12.6 | -8.2 | 2.3 | -13.0 | ·
O=C(Nc1c(-c2ccccc2)[nH][nH]c1=O)c1ccc2c(c1)OCO2 | · | · | 47.6* | · | · | 22.5

Assay outcomes as filed in PubChem BioAssay.
